TRPC4 block = blocks the mouse TRPC4 cation channel. Q9QUQ5. B-score at 10 µM. hit rate 0.39% among 300,000. HEK293 TRPC4beta/mu-opioid, DAMGO-evoked Fluo4 calcium flux; hits give low values;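 active means B-score over 3 SD under the library average, no early fluorescence shift, positive overall ratio signal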
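Assay system: TRPC4beta/mu-opioid receptor HEK293 cell line; compound dosing: single concentration per test compound; detection: Fluo4 Ca2+ flux fluorescence; evaluation: per-well B score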
TRPC6 inhibitor = blocks the mouse TRPC6 cation channel; HEK293-TRPC6, membrane potential dye, ACh-evoked depolarization; hits give low values; B-score at 10 µM; hit rate 1.1% among 310,000; AID 2553;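 active means B-score under library mean minus 3 SD, initial fluorescence not abnormally high, positive integrated signal ratio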;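 further: B-score derived from integrated fluorescence ratio over the kinetic read; more negative B-score means stronger inhibition of depolarization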
Target sequence (Q61143 whole entry, looked up): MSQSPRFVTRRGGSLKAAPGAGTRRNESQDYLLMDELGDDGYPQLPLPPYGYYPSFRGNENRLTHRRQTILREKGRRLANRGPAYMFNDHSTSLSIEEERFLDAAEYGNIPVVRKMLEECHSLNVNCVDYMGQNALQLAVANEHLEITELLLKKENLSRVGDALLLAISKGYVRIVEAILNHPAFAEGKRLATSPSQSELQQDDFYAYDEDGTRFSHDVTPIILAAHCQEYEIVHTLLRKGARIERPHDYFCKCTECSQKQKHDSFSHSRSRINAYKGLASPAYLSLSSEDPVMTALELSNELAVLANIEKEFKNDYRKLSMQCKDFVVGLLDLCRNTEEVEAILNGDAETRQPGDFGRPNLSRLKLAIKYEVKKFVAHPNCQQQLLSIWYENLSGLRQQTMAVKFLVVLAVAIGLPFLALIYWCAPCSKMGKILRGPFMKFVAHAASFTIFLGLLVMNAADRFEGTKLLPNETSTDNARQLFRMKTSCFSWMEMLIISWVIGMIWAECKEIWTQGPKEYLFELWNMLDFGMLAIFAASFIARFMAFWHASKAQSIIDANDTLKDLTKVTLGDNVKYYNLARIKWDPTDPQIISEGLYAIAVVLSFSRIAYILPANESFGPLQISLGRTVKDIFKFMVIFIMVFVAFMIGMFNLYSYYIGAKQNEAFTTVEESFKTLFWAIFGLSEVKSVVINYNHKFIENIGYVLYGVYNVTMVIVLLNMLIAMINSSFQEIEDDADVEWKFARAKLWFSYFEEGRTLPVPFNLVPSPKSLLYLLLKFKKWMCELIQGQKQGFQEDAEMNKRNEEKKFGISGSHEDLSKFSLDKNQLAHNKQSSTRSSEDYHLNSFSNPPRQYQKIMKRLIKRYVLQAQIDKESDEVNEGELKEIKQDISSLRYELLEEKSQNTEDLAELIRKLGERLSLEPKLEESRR
TRPC4 act = opens the mouse TRPC4 cation channel; hit rate 0.49% among 310,000; B-score at 10 µM; HEK293 TRPC4beta/mu-opioid, Fluo4 calcium fluorescence; hits give high values;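 active means B-score above 5 SD of library B-scores, and initial fluorescence ratio not above library mean plus 5 SD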;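 further: positive B-score marks a calcium rise read as TRPC4 activation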
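Material: HEK293 stable line with TRPC4beta plus mu-opioid receptor; technique: Fluo4 calcium-sensitive dye fluorescence, kinetic, 1 Hz baseline; timing: Fluo4 dye loading 45 min at room temperature, 110 s recording; controls: assay buffer as low control, maximal DAMGO as high control; read-out: integrated baseline-normalised fluorescence ratio, converted to per-well B score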
DSG3 Ab inh = blocks pemphigus antibody binding to human desmoglein-3; DSG3-coupled beads, scFv-anti-DSG3-GFP binding, flow cytometry; hits give low values; P32926; hit rate 0.48% among 310,000; binding (percent of control), % at 10 µM; AID 588358;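 active means binding more than 3 SD below its plate's average and above zero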;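 further: hits lower antibody fragment binding to DSG3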
TRPC4 PAM = TRPC4 (mouse) allosteric potentiation; B-score at 10 µM; hit rate 0.42% among 310,000; AID 2227; HEK293 TRPC4beta/mu-opioid, DAMGO EC20, Fluo-4 Ca2+ flux; hits give high values; Q9QUQ5;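 active means B-score of calcium response area above 5 SD of library B-scores, with initial fluorescence ratio within 5 SD of library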;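 further: B-score of integrated fluorescence ratio over time as area under calcium response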
TRPC6 act = mouse TRPC6 channel activation; Q61143; HEK293-TRPC6 membrane potential dye fluorescence; hits give high values; B-score at 10 µM; hit rate 0.13% among 310,000;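 active means B-score of the integrated fluorescence ratio above library mean plus 3 SD, and starting fluorescence ratio within library mean plus 5 SD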;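 further: higher score means more depolarization so channel activation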
TRPC4 sel inh 2 = second selectivity test of TRPC6 inhibitors: effect on mouse TRPC4. shares compounds with TRPC6 inhibitor. hit rate 42% among 920. HEK293 TRPC4/MOR, membrane potential dye fluorescence; channel activated by saturating DAMGO dose. inhibition, % at 10 µM;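 active means compounds whose fluorescence signal differed from control wells by over 3 SD, either direction, in both duplicate plates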
TRPC4 spec = tests whether TRPC6 inhibitors also affect mouse TRPC4; HEK293 TRPC4/mu-opioid, membrane potential fluorescence; hit rate 61% among 920; activity change, negative = inhibition, % at 10 µM; shares compounds with TRPC6 inhibitor;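 active means rise or fall in signal beyond 3 SD of buffer-only wells in both replicate plates, either sign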;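 further: integrated kinetic ratio of fluorescence range over baseline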
HEK293 MPD ctr 2-1 = second counter-screen for TRPC6 inhibitors: parental HEK293 cells. hit rate 31% among 920. shares compounds with TRPC6 inhibitor. signal change vs control, % at 10 µM. parental HEK293 membrane potential dye fluorescence; maximal acetylcholine challenge after compound addition;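 active means membrane potential signal moving either way by over 3 SD of the maximum-effect control, in both duplicate plates, meaning non-specific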
HEK293 MPD ctr-1 = checks TRPC6 inhibitor effects in parental HEK293 cells | AID 2780 | hit rate 60% among 920 | membrane potential signal change, % at 10 µM | shares compounds with TRPC6 inhibitor | parental HEK293 membrane potential dye fluorescence;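 active means membrane potential signal shifting up or down by more than 3 SD of buffer-only wells, on both duplicate plates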
HEK293 MPD ctr-2 = parental HEK293 nonspecific activity of TRPC6 modulators; shares compounds with TRPC6 inhibitor; membrane potential dye fluorescence; membrane potential signal change, % at 10 µM; hit rate 51% among 2,400; AID 488924;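 active means membrane potential signal moves up or down beyond 5 SD from buffer-only wells, on both duplicate plates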
HEK293 MPD ctr 2-2 = second counter-screen for TRPC6 modulators: effect in parental HEK293 cells; inhibition, % at 10 µM; shares compounds with TRPC6 inhibitor; hit rate 14% among 2,400; AID 488926; membrane potential dye fluorescence; after compound, maximal acetylcholine stimulation;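 active means membrane potential signal drops by more than 5 SD from the mean control signal, in both duplicate plates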;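 further: plate controls were acetylcholine ECmax control wells for no effect and buffer only wells for full effect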
TRPC4/MOR mod = mouse TRPC4 off-target activity of TRPC6 modulators. shares compounds with TRPC6 inhibitor. HEK293 TRPC4/mu-opioid, membrane potential fluorescence. percent change from control (negative = decrease, positive = increase), % at 10 µM. hit rate 69% among 2,400;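 active means membrane potential signal moved up or down beyond 5 SD of buffer control wells, in both duplicate plates, actives on both sides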;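 further: plate controls were assay buffer wells for no effect and DAMGO maximal-effect wells for full effect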
TRPC4/MOR inh 2 = second check of whether TRPC6 modulators also affect mouse TRPC4. shares compounds with TRPC6 inhibitor. HEK293 TRPC4/mu-opioid, membrane potential dye fluorescence; stimulated with maximal-effect DAMGO. inhibition, % at 10 µM. hit rate 55% among 2,400;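 active means drop in membrane potential signal beyond 5 SD of the control wells in both duplicate plates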;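 further: TRPC4 counter screen for TRPC6 hits run under conditions tuned for TRPC6 not TRPC4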
TRPC6 block conf = confirmation of mouse TRPC6 inhibitors. shares compounds with TRPC6 inhibitor. inhibition, % at 10 µM. AID 488960. HEK293-TRPC6, membrane potential dye, ACh-evoked depolarization. hit rate 43% among 3,300;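 active means fluorescence ratio falls more than 5 SD below the full-stimulation control mean, in both duplicate runs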;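 further: integrated fluorescence ratio of peak minus minimum over baseline after agonist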
TRPC6 act confirm = mouse TRPC6 activator confirmation. shares compounds with TRPC6 inhibitor. HEK293-TRPC6 membrane potential dye fluorescence, FDSS. activation, % at 10 µM. hit rate 11% among 2,800. AID 488961;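 active means ratio signal rise beyond 5 SD above unstimulated control wells' mean, seen in both duplicate runs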;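 further: plate controls were buffer EC0 wells for no effect and acetylcholine ECmax response for full effect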
Starred values were filed as active, the others as inactive; i = inactive; · = no result shown; + = active, no number. Compounds with a hit are over-represented: about 2.5% of the library has one in this group of screens.

SMILES	TRPC4 block	TRPC6 inhibitor	TRPC4 act	DSG3 Ab inh	TRPC4 PAM	TRPC6 act	HEK293 MPD ctr-2	HEK293 MPD ctr 2-2	TRPC4/MOR mod	TRPC4/MOR inh 2	TRPC6 block conf	TRPC6 act confirm	others
O=c1cc(C(F)(F)F)[nH]c2c(C(F)(F)F)cccc12	i	-10*	i	102	i	i	·	·	·	·	83%*	·	TRPC4 sel inh 2=66%*;TRPC4 spec=58%*;HEK293 MPD ctr 2-1=i;HEK293 MPD ctr-1=32%*
O=C(O)c1ccccc1C(=O)NCCc1c(C(=O)O)[nH]c2ccc(F)cc12	i	i	i	101	i	i	·	·	·	·	·	·
CCN(CC)CCCNC(=O)c1cc(-c2ccc(Cl)c(Cl)c2)on1	i	-6.4*	i	109	i	i	149%*	i	26%*	54%*	i	·
Cc1ccc2c(c1)c1c3n2CCN=C3CCC1	i	-5*	i	98	i	i	-171%*	i	-28%*	49%*	i	i
c1ccc2c(N3CCOCC3)c3c(nc2c1)CCC3	i	-5.3*	i	100	i	i	-283%*	i	-40%*	48%*	i	i
CN(C(=O)c1cccc(Br)c1)C1CCS(=O)(=O)C1 (configuration not stated)	i	i	i	102	i	i	·	·	·	·	·	·
COc1ccc(CCn2c(=N)c(C(=O)NC3CCCC3)cc3c(=O)n4cccc(C)c4nc32)cc1	i	-5.3*	i	107	i	i	-121%*	i	-38%*	49%*	36%*	i
CCN=C(NCC)SC1CC(=O)N(c2ccc(F)cc2)C1=O (configuration not stated)	i	i	i	105	i	i	·	·	·	·	·	·
N#CCCN(CCN1CCCC1)S(=O)(=O)c1ccc(-c2ccc([N+](=O)[O-])cc2)cc1	i	-7.8*	i	97	i	i	·	·	·	·	88%*	i	TRPC4 sel inh 2=32%*;TRPC4 spec=-27%*;HEK293 MPD ctr 2-1=30%*;HEK293 MPD ctr-1=-268%*
CCOC(=O)c1ccccc1NC(=O)C1CC(=O)N(c2ccccc2)C1 (configuration not stated)	i	i	i	92	i	i	·	·	·	·	·	·
Cc1nc2c(C)cccc2c2c1CCN2c1ccccc1F	i	-5.8*	i	·	i	i	-143%*	i	-20%*	58%*	50%*	i
CC(C)Cc1nnc(NC(=O)C2=COCCO2)s1	·	·	·	103	·	·	·	·	·	·	·	·
N#CC(c1ccc(F)cc1)c1ccc(C(=O)c2ccc(F)cc2)cc1 (configuration not stated)	i	-7.4*	i	110	i	i	·	·	·	·	i	i	TRPC4 sel inh 2=i;TRPC4 spec=i;HEK293 MPD ctr 2-1=i;HEK293 MPD ctr-1=i
CCCc1ncc(C(O)(c2ccccc2)c2ccccc2)n1C	i	-8.8*	i	105	i	i	·	·	·	·	58%*	·	TRPC4 sel inh 2=i;TRPC4 spec=22%*;HEK293 MPD ctr 2-1=i;HEK293 MPD ctr-1=15%*
O=C(/C=C/c1cccc(F)c1)OCC(=O)N1CCCc2ccccc21	i	i	i	106	i	i	·	·	·	·	·	·
C=C(C)C(=O)Oc1ccc(N2C(=O)[C@@H]3C4C=CC(C4)[C@@H]3C2=O)cc1	i	i	i	109	i	i	·	·	·	·	·	·
O=C(N/N=C/c1ccc(OC(=O)c2ccccc2)cc1)c1cccnc1	i	i	i	·	i	i	·	·	·	·	·	·
CCOc1cccc(NC(=O)c2cccc(F)c2)c1	i	i	i	103	i	i	·	·	·	·	·	·
CCc1ccc(N=C2N=C(N)c3ccccc32)cc1	i	-7.8*	i	110	i	i	·	·	·	·	71%*	i	TRPC4 sel inh 2=28%*;TRPC4 spec=-21%*;HEK293 MPD ctr 2-1=i;HEK293 MPD ctr-1=-465%*
Brc1ccc(N/N=C(/N=Nc2nn[nH]n2)c2ccccc2)cc1	-6*	-11*	i	95	i	i	-256%*	i	-44%*	91%*	65%*	i
O=C(Nc1nnc(SCc2cccnc2)s1)C1CC(=O)N(c2ccccc2)C1 (configuration not stated)	i	i	i	101	i	i	·	·	·	·	·	·
COc1ccc2nc(C)cc(N3CCN(S(=O)(=O)c4ccccc4F)CC3)c2c1	·	·	·	101	·	·	·	·	·	·	·	·
COCC1=C(C(=O)OC)C(c2cccs2)n2ncnc2N1 (configuration not stated)	i	i	i	108	i	i	·	·	·	·	·	·
O=Cc1c(Cl)nc2ccccn2c1=O	i	i	i	105	i	i	·	·	·	·	·	·
CC(C)(C)OC(=O)N1CCN(C(=O)OCC2c3ccccc3-c3ccccc32)CC1C(=O)O (configuration not stated)	i	i	i	105	i	i	·	·	·	·	·	·
Cc1cccn2c(=O)c3cc(C(=O)NCCN4CCOCC4)c(=N)n(CCc4ccccc4)c3nc12	i	-5.5*	i	105	i	i	i	104%*	i	52%*	i	i
Nc1c(C(=O)c2ccccc2)sc2nsc(SCCN3CCCC3)c12	i	i	86*	124	i	65*	+	i	272%*	36%*	i	513%*
CC(C)CCN1CCN(Cc2ccoc2)CC1CCO (configuration not stated)	i	i	i	96	i	i	·	·	·	·	·	·

Screens (PubChem)
